Data on 19 compounds can be found in ChEMBL document CHEMBL4152298, “Total synthesis of acylphloroglucinols and their antibacterial activities against clinical isolates of multi-drug resistant (MDR) and methicillin-resistant strains of Staphylococcus aureus” (2018).

What all share (format): functional
The subject of assay [1] is Staphylococcus aureus. The assay can be described thus: Antibacterial activity against Staphylococcus aureus SA1199B over-expressing NorA by MTT dye based assay. The essentials:
(§1)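 Strains grown on nutrient agar for 24 h at 37 °C before testing. Compounds dissolved in DMSO, diluted in MHB to 512 mg/L stock. Two-fold serial broth microdilution in MHB, final 128 to 0.25 mg/L in the initial evaluation. Final DMSO 1.56% to 0.0031% v/v. Inoculum 5×10^5 cfu/mL, 37 °C incubation, duplicates. MTT added for 20 min. MIC is the lowest concentration with no colour change.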
A general note: Tetrazolium assays rely on reduction of a dye to a coloured formazan, in cell work by metabolically active cells.

Assay [2] concerns Staphylococcus aureus. The assay is described as follows: Antibacterial activity against methicillin-resistant Staphylococcus aureus EMRSA15 by MTT dye based assay. An outline of the steps:
as §1

In assay [3] the test system is Staphylococcus aureus. The assay is described as follows: Antibacterial activity against methicillin-resistant Staphylococcus aureus isolate XU212 harboring TetK tetracycline efflux pump by MTT dye based assay. An outline of the steps:
as §1

In assay [4] the test system is Staphylococcus aureus. The assay can be described thus: Antibacterial activity against methicillin-resistant Staphylococcus aureus EMRSA16 by MTT dye based assay. The essentials: as §1
Assay [5] relates to Staphylococcus aureus. The assay is described as follows: Antibacterial activity against Staphylococcus aureus ATCC 25923 by MTT dye based assay. The essentials:
as §1

For assay [6], the system named is Staphylococcus aureus. The assay can be described thus: Antibacterial activity against Staphylococcus aureus RN4220 harboring MsrA macrolide efflux protein by MTT dye based assay. An outline of the steps:
as §1

As usually defined, the MIC is the lowest concentration found to suppress growth.

Values after ≈ are worked out from the molar mass of the structure shown. Some results are limits rather than exact numbers.

On to `CC(=O)c1c(O)cc(O)cc1OC/C=C(\C)CCC=C(C)C`, for which the MIC stood at 8 µg/mL (≈ 26.3 µM) in assay [1]; 16 µg/mL (≈ 52.6 µM) in assay [2]; 8 µg/mL (≈ 26.3 µM) in assay [3]; 4 µg/mL (≈ 13.1 µM) in assay [4]; 16 µg/mL (≈ 52.6 µM) in assay [5]; 8 µg/mL (≈ 26.3 µM) in assay [6].
Take `CC[C@H](C)C(=O)c1c(O)cc(O)cc1OCc1ccccc1`: the MIC in assay [1] was 8 µg/mL (≈ 26.6 µM); in assay [2], 8 µg/mL (≈ 26.6 µM); in assay [3] it was 4 µg/mL (≈ 13.3 µM); in assay [4], 4 µg/mL (≈ 13.3 µM); in assay [5] it was 4 µg/mL (≈ 13.3 µM); in assay [6] it was 4 to 8 µg/mL (≈ 13.3 to 26.6 µM).
Turning to `CC(C)=CCC/C(C)=C/COc1cc(O)cc(O)c1C(=O)c1ccccc1`, the MIC in assay [1] stood at 1 µg/mL (≈ 2.73 µM); in assay [2], 1 µg/mL (≈ 2.73 µM); in assay [3], 1 µg/mL (≈ 2.73 µM); in assay [4], 0.5 µg/mL (≈ 1.36 µM); in assay [5], 1 µg/mL (≈ 2.73 µM); in assay [6] it was 1 µg/mL (≈ 2.73 µM).
Consider `CC[C@H](C)C(=O)c1c(O)cc(O)cc1OC/C=C(\C)CC/C=C(\C)CCC=C(C)C`, for which the MIC in assay [1], in assay [2], in assay [3], in assay [4], in assay [5] and in assay [6] was over 512 µg/mL in each case.
`CCCCCCCCCCCCOc1cc(O)cc(O)c1C(=O)[C@@H](C)CC`: the MIC in assay [1] was found to be 16 µg/mL (≈ 42.3 µM); in assay [2] it was 16 µg/mL (≈ 42.3 µM); in assay [3] it was 64 µg/mL (≈ 169 µM); in assay [4], 16 µg/mL (≈ 42.3 µM); in assay [5], 128 µg/mL (≈ 338 µM); in assay [6], 8 µg/mL (≈ 21.1 µM).
Regarding `CCCCC(=O)c1c(O)cc(O)cc1OC/C=C(\C)CCC=C(C)C`, the MIC in assay [1] was determined as 1 µg/mL (≈ 2.89 µM); in assay [2], 1 µg/mL (≈ 2.89 µM); in assay [3], 0.5 µg/mL (≈ 1.44 µM); in assay [4], 0.5 µg/mL (≈ 1.44 µM); in assay [5], 0.5 µg/mL (≈ 1.44 µM); in assay [6] it was 0.5 µg/mL (≈ 1.44 µM).
As to `CC[C@H](C)C(=O)c1c(O)cc(O)cc1OCCC(C)C`, the minimum inhibitory concentration (MIC) in assay [1] is 2 µg/mL (≈ 7.13 µM); in assay [2], 2 to 4 µg/mL (≈ 7.13 to 14.3 µM); in assay [3] it was 4 µg/mL (≈ 14.3 µM); in assay [4] it was 2 to 4 µg/mL (≈ 7.13 to 14.3 µM); in assay [5], 2 µg/mL (≈ 7.13 µM); in assay [6], 2 µg/mL (≈ 7.13 µM).
In the case of `CCCCCCCCOc1cc(O)cc(O)c1C(=O)[C@@H](C)CC`, the MIC in assay [1] is 0.25 to 0.5 µg/mL (≈ 0.775 to 1.55 µM); in assay [2], 0.5 µg/mL (≈ 1.55 µM); in assay [3], 0.5 µg/mL (≈ 1.55 µM); in assay [4], 0.25 µg/mL (≈ 0.775 µM); in assay [5], 0.25 to 0.5 µg/mL (≈ 0.775 to 1.55 µM); in assay [6], 0.5 µg/mL (≈ 1.55 µM).
In the case of `CCCCCCCCCCCCCCCCCC(=O)c1c(O)cc(O)cc1OC/C=C(\C)CCC=C(C)C`, the minimal inhibitory concentration (MIC) in assay [1], in assay [2], in assay [3], in assay [4], in assay [5] and in assay [6] was over 512 µg/mL in each case.
As for `CCC(=O)c1c(O)cc(O)cc1OC/C=C(\C)CCC=C(C)C`, the MIC in assay [1] is 2 µg/mL (≈ 6.28 µM); in assay [2], 2 µg/mL (≈ 6.28 µM); in assay [3], 1 µg/mL (≈ 3.14 µM); in assay [4], 1 µg/mL (≈ 3.14 µM); in assay [5], 2 µg/mL (≈ 6.28 µM); in assay [6], 1 µg/mL (≈ 3.14 µM).
With `CC[C@H](C)C(=O)c1c(O)cc(O)cc1OCC=C(C)C`, the MIC is 16 µg/mL (≈ 57.5 µM) in assay [1]; 16 µg/mL (≈ 57.5 µM) in assay [2]; 4 to 8 µg/mL (≈ 14.4 to 28.7 µM) in assay [3]; 4 µg/mL (≈ 14.4 µM) in assay [4]; 8 µg/mL (≈ 28.7 µM) in assay [5]; 8 µg/mL (≈ 28.7 µM) in assay [6].
As to `CCCCCCCCCCCCCCCCCCOc1cc(O)cc(O)c1C(=O)[C@@H](C)CC`, the minimum inhibitory concentration (MIC) in assay [1], in assay [2], in assay [3], in assay [4], in assay [5] and in assay [6] was over 512 µg/mL throughout.
For `CCCCCCCCCC(=O)c1c(O)cc(O)cc1OC/C=C(\C)CCC=C(C)C`, the MIC stood at 512 µg/mL (≈ 1230 µM) in assay [1]; 512 µg/mL (≈ 1230 µM) in assay [2]; 64 µg/mL (≈ 154 µM) in assay [3]; 64 µg/mL (≈ 154 µM) in assay [4]; 512 µg/mL (≈ 1230 µM) in assay [5]; 256 µg/mL (≈ 614 µM) in assay [6].
On to `CC[C@H](C)C(=O)c1c(O)cc(O)cc1OCCC(C)CCCC(C)C` (some centres not stated), for which the MIC in assay [1] was 0.5 to 1 µg/mL (≈ 1.43 to 2.85 µM); in assay [2], 0.5 to 1 µg/mL (≈ 1.43 to 2.85 µM); in assay [3], 1 µg/mL (≈ 2.85 µM); in assay [4], 0.25 µg/mL (≈ 0.713 µM); in assay [5] it was 1 µg/mL (≈ 2.85 µM); in assay [6], 0.5 µg/mL (≈ 1.43 µM).
With `CCCCCCCCCCOc1cc(O)cc(O)c1C(=O)[C@@H](C)CC`, the minimum inhibitory concentration (MIC) in assay [1] was 2 µg/mL (≈ 5.71 µM); in assay [2], 0.5 to 1 µg/mL (≈ 1.43 to 2.85 µM); in assay [3], 2 to 4 µg/mL (≈ 5.71 to 11.4 µM); in assay [4], 0.25 µg/mL (≈ 0.713 µM); in assay [5], 1 to 2 µg/mL (≈ 2.85 to 5.71 µM); in assay [6], 1 µg/mL (≈ 2.85 µM).
As for `CCCC(=O)c1c(O)cc(O)cc1OC/C=C(\C)CCC=C(C)C`, the MIC was 2 µg/mL (≈ 6.02 µM) in assay [1]; 2 µg/mL (≈ 6.02 µM) in assay [2]; 2 µg/mL (≈ 6.02 µM) in assay [3]; 1 µg/mL (≈ 3.01 µM) in assay [4]; 2 µg/mL (≈ 6.02 µM) in assay [5]; 2 µg/mL (≈ 6.02 µM) in assay [6].
For the compound `CCn1cc(C(=O)O)c(=O)c2cc(F)c(N3CCNCC3)cc21` [NORFLOXACIN], the minimal inhibitory concentration (MIC) worked out at 32 µg/mL (≈ 100 µM) in assay [1]; 0.5 µg/mL (≈ 1.57 µM) in assay [2]; 8 µg/mL (≈ 25.1 µM) in assay [3]; 256 µg/mL (≈ 802 µM) in assay [4]; 0.5 µg/mL (≈ 1.57 µM) in assay [5]; 0.5 µg/mL (≈ 1.57 µM) in assay [6].
Turning to `CC[C@H](C)C(=O)c1c(O)cc(O)cc1OC/C=C(\C)CCC=C(C)C` [OLYMPICIN A], the MIC in assay [1] came to 1 µg/mL (≈ 2.89 µM); in assay [2], 1 µg/mL (≈ 2.89 µM); in assay [3] it was 0.5 µg/mL (≈ 1.44 µM); in assay [4], 0.5 µg/mL (≈ 1.44 µM); in assay [5] it was 1 µg/mL (≈ 2.89 µM); in assay [6] it was 1 µg/mL (≈ 2.89 µM).
As to `CN[C@H](CC(C)C)C(=O)N[C@H]1C(=O)N[C@@H](CC(N)=O)C(=O)N[C@H]2C(=O)N[C@H]3C(=O)N[C@H](C(=O)N[C@H](C(=O)O)c4cc(O)cc(O)c4-c4cc3ccc4O)[C@H](O)c3ccc(c(Cl)c3)Oc3cc2cc(c3O[C@@H]2O[C@H](CO)[C@@H](O)[C@H](O)[C@H]2O[C@H]2C[C@](C)(N)[C@H](O)[C@H](C)O2)Oc2ccc(cc2Cl)[C@H]1O` [VANCOMYCIN], the minimal inhibitory concentration (MIC) in assay [1], in assay [2], in assay [4] and in assay [5] was 0.25 µg/mL (≈ 0.173 µM) in each case.
